Measurements as given in ChEMBL document CHEMBL4422695, “Antiangiogenic Activity of Compounds Isolated from Anarrhinum pedatum” (2019).
The source made the active and inactive calls. No cut-off for these calls is given here.

Assays:
Danio rerio = organism: Danio rerio; assay: Antiangiogenic activity in wild type zebrafish 24 hrs post fertilization embryos assessed as reduction in blood vessel growth at 2 uM treated for 48 hrs by alkaline phosphatase assay relative to control; type: functional
Method in brief: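 Wild-type zebrafish embryos from natural mating, raised at 28.5 °C; healthy embryos selected at 24 hpf, dechorionated, one per well in 100 μL embryo water with agent (2 μM) in DMSO 0.2% v/v, 10 per group, exposed 24–72 hpf. Ethanol-dehydrated, diethanolamine buffer (1 M, pH 9.8) washes, p-nitrophenyl phosphate 0.5 mg/mL 30 min RT, NaOH stop, OD 405 nm; percent of control, ≥3 repeats, t-test.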

Chorioallantoic membrane [1] = assay: Antiangiogenic activity in chicken fertilized egg chorioallantoic membrane at 2 uM after 48 hrs by stereomicroscopic analysis relative to control; type: functional, tissue-based; conditions: Gallus gallus
Method in brief: (§1)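 Fertilized chicken eggs incubated at 37 °C, positioned horizontally and rotated; 1 cm2 window opened on day 4, malformed or dead embryos excluded. Test agents at 2 μM (100 μL/egg) or retinoic acid at 3 μM, in DMSO (0.2% v/v) in Tris buffer pH 7.4; ten eggs/group. Reincubated 2 days. CAM microvasculature imaged under stereomicroscope, standardized area quantified; percent of vehicle control, three repeats, t-test.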

Chorioallantoic membrane [2] = assay: Antiangiogenic activity in chicken fertilized egg chorioallantoic membrane assessed as appearance of less dense microvasculature at 2 uM after 48 hrs by stereomicroscopic analysis; type: functional, tissue-based; conditions: Gallus gallus; method in brief: as §1
Chorioallantoic membrane [3] = assay: Antiangiogenic activity in chicken fertilized egg chorioallantoic membrane at 3 uM after 48 hrs by stereomicroscopic analysis relative to control; type: functional, tissue-based; conditions: Gallus gallus; method in brief: as §1
Chorioallantoic membrane [4] = assay: Antiangiogenic activity in chicken fertilized egg chorioallantoic membrane assessed as reduction in capillary formation at 3 uM after 48 hrs by stereomicroscopic analysis; type: functional, tissue-based; conditions: Gallus gallus; method in brief: as §1

| SMILES | Activity (Danio rerio) | Activity (Chorioallantoic membrane [1]) | Activity (Chorioallantoic membrane [2]) | other results |
| --- | --- | --- | --- | --- |
| C[C@]12O[C@H]1[C@@H](OC(=O)/C=C/c1ccccc1)[C@]1(O)C=CO[C@@H](O[C@@H]3O[C@H](CO)[C@@H](O)[C@H](O)[C@H]3O)[C@@H]12 | inactive | 23.9% | Active |  |
| O=C(/C=C/c1ccccc1)OC[C@H]1O[C@@H](O[C@@H]2OC=C[C@@]3(O)[C@H](O)[C@@H]4O[C@]4(CO)[C@@H]23)[C@H](O)[C@@H](O)[C@@H]1O | inactive |  |  |  |
| C=C[C@@](C)(O)CC/C=C(\C)C(=O)OC[C@H]1O[C@@H](O[C@@H]2OC=C(C(=O)O[C@@H]3CO[C@](O)(CO)[C@@H](O)[C@@H]3O)[C@H]3CC[C@](C)(O)[C@@H]23)[C@H](O)[C@@H](O)[C@@H]1O | 72.72% | 21.5% | Active |  |
| C[C@]1(O)CC[C@@H]2C(C(=O)O[C@@H]3CO[C@](O)(CO)[C@@H](O)[C@@H]3O)=CO[C@@H](O[C@@H]3O[C@H](COC(=O)C=Cc4ccc(O)cc4)[C@@H](O)[C@H](O)[C@H]3O)[C@@H]21 (mixture of isomers) | inactive |  |  |  |
| C=C[C@@](C)(O)CC/C=C(\C)C(=O)O[C@@]12C=CO[C@@H](O[C@@H]3O[C@H](CO)[C@@H](O)[C@H](O)[C@H]3O)[C@@H]1[C@@]1(CO)O[C@H]1[C@H]2OC(=O)/C(C)=C/CC/C(C)=C/CO | inactive | 31.4% | Active |  |
| C/C(=C/CO)CC/C=C(\C)C(=O)OC[C@H]1O[C@@H](O[C@@H]2OC=C(C(=O)O[C@@H]3CO[C@](O)(CO)[C@@H](O)[C@@H]3O)[C@H]3CC[C@](C)(O)[C@@H]23)[C@H](O)[C@@H](O)[C@@H]1O | inactive |  |  |  |
| C[C@]12O[C@H]1[C@@H](O)[C@]1(O)C=CO[C@@H](O[C@@H]3O[C@H](CO)[C@@H](O)[C@H](O)[C@H]3O)[C@@H]12 [ANTIRRHINOSIDE] | 81% | 29.9% | Active |  |
| COc1cc2c(cc1O)CC[C@@H]1[C@@H]2CC[C@]2(C)[C@@H](O)CC[C@@H]12 [2-METHOXYESTRADIOL] | 52% |  |  |  |
| C/C(=C\CO)CC/C=C(\C)C(=O)O[C@@H]1[C@@H]2O[C@]2(C)[C@H]2[C@H](O[C@@H]3O[C@H](CO)[C@@H](O)[C@H](O)[C@H]3O)OC=C[C@@]12OC(=O)/C(C)=C/CC/C(C)=C/CO | inactive |  |  |  |
| C/C(=C\CO)CC/C=C(\C)C(=O)O[C@@H]1[C@@H]2O[C@]2(CO)[C@H]2[C@H](O[C@@H]3O[C@H](CO)[C@@H](O)[C@H](O)[C@H]3O)OC=C[C@@]12O | inactive |  |  |  |
| C/C(=C\CO[C@@H]1O[C@H](CO)[C@@H](O)[C@H](O)[C@H]1O)CC/C=C(\C)C(=O)O[C@@H]1O[C@H](CO)[C@@H](O)[C@H](O)[C@H]1O | inactive |  |  |  |
| CC1=C(/C=C/C(C)=C/C=C/C(C)=C/C(=O)O)C(C)(C)CCC1 |  |  |  | Activity (Chorioallantoic membrane [3]): 45%; Activity (Chorioallantoic membrane [4]): Active |
| C=C[C@@](C)(O)CC/C=C(\C)C(=O)O[C@@]12C=CO[C@@H](O[C@@H]3O[C@H](CO)[C@@H](O)[C@H](O)[C@H]3O)[C@@H]1[C@@]1(C)O[C@H]1[C@H]2OC(=O)/C(C)=C/CC/C(C)=C/CO | inactive |  |  |  |
| C[C@]12O[C@H]1[C@@H](OC(=O)C=Cc1ccc(O)cc1)[C@]1(O)C=CO[C@@H](O[C@@H]3O[C@H](CO)[C@@H](O)[C@H](O)[C@H]3O)[C@@H]12 (mixture of isomers) | 77.38% |  |  |  |
| C/C(=C\CO)CC/C=C(\C)C(=O)O[C@@H]1[C@@H]2O[C@]2(CO)[C@H]2[C@H](O[C@@H]3O[C@H](CO)[C@@H](O)[C@H](O)[C@H]3O)OC=C[C@@]12OC(=O)/C(C)=C/CC/C(C)=C/CO | inactive |  |  |  |
| C/C(=C\CO)CC/C=C(\C)C(=O)O[C@@H]1[C@@H]2O[C@]2(C)[C@H]2[C@H](O[C@@H]3O[C@H](CO)[C@@H](O)[C@H](O)[C@H]3O)OC=C[C@@]12O | 48.33% | 29.6% | Active |  |
| C/C(=C\CO)CC/C=C(\C)C(=O)OC[C@H]1OC(O)[C@H](O)[C@@H](O)[C@@H]1O (some centres not stated) | inactive |  |  |  |
| C=C[C@@](C)(O)CC/C=C(\C)C(=O)O[C@@H]1O[C@H](CO)[C@@H](O)[C@H](O)[C@H]1O | 56.98% | 29% | Active |  |
| C/C(=C\CO)CC/C=C(\C)C(=O)O[C@@H]1O[C@H](CO)[C@@H](O)[C@H](O)[C@H]1O | 79.82% |  |  |  |
